Test results reported in ChEMBL document CHEMBL2331403, “Discovery and optimization of a novel series of potent mutant B-Raf(V600E) selective kinase inhibitors” (J Med Chem, 2013).

How the values were obtained:
[1] = Volume of distribution at steady state in Han Wistar rat at 10 mg/kg, po and 3 mg/kg, iv; format: ADME, organism-based; conditions: in vivo, read-out: Vdss
Method in brief: (§1)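 Rat PK study: oral dose 10 mg/kg in 0.1% HPMC; intravenous dose 3 mg/kg in 40% DMA/40% TEG/20% saline. Half-life taken from the iv arm; F not determined where no oral dose was given.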

[2] = Oral bioavailability in Han Wistar rat at 10 mg/kg; format: ADME, organism-based; conditions: in vivo; method in brief: as §1
Plasma [3] = experiment: Fraction unbound in human plasma by LC-MS/MS analysis; format: ADME, cell-free
Plasma [4] = experiment: Drug uptake in plasma of po dosed nude mouse xenografted with human A375 cells after 2 hrs; format: ADME, organism-based, A-375; conditions: in vivo
Method in brief: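 A375 xenograft mice given a single oral dose; tumors and plasma harvested 2 h later. Tumor pERK measured by Western blot with equal protein loading, normalized to total ERK, and expressed as percent reduction in pERK.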

Vd [1] [L/kg]	bioavailability [2] [%]	Cp(f) (Plasma [3]) [%]	Drug uptake (Plasma [4])	Compound
0.7	60	–	–	COCCC(=O)N(C)c1ccc(Nc2ncc3cc(-c4ccncc4)ccc3n2)cc1
–	–	< 1	–	COCCN(C)c1ccc(Nc2ncc3cc(-c4ccncc4)ccc3n2)cc1
4.9	31	9.4	–	COCCNC(C)c1ccc(Nc2ncc3cc(-c4ccncc4)ccc3n2)cc1 (configuration not stated)
–	–	1.5	–	COCCC(=O)N[C@H](C)c1ccc(Nc2ncc3cc(-c4ccncc4)ccc3n2)cc1
–	–	< 1	–	COCCC(=O)N[C@@H](C)c1ccc(Nc2ncc3cc(-c4ccncc4)ccc3n2)cc1
–	–	5	–	CC(=O)NC(C)c1ccc(Nc2ncc3cc(-c4ccncc4)ccc3n2)cc1 (configuration not stated)
0.8	100	6	Dose-dependent effect	CC(=O)N[C@H](C)c1ccc(Nc2ncc3cc(-c4ccncc4)ccc3n2)cc1
13	28	5.1	–	C[C@@H](NC(=O)[C@H]1CCCCN1)c1ccc(Nc2ncc3cc(-c4ccncc4)ccc3n2)cc1
–	–	3.4	–	C[C@@H](NC(=O)[C@H]1CCCCN1CCO)c1ccc(Nc2ncc3cc(-c4ccncc4)ccc3n2)cc1
–	–	1.7	–	C[C@@H](NC(=O)[C@H]1CCCNC1)c1ccc(Nc2ncc3cc(-c4ccncc4)ccc3n2)cc1
–	–	3.4	–	C[C@@H](NC(=O)C1CCNCC1)c1ccc(Nc2ncc3cc(-c4ccncc4)ccc3n2)cc1
–	–	1.4	–	C[C@@H](NC(=O)[C@H]1CCCN1)c1ccc(Nc2ncc3cc(-c4ccncc4)ccc3n2)cc1
0.67	17	1.3	–	C[C@@H](NC1=CC(=O)CCC1)c1ccc(Nc2ncc3cc(-c4ccncc4)ccc3n2)cc1
–	–	2.3	–	C[C@@H](NC1=CC(=O)NCC1)c1ccc(Nc2ncc3cc(-c4ccncc4)ccc3n2)cc1
7.9	–	3.6	–	C[C@@H](NC1=CC(=O)CNC1)c1ccc(Nc2ncc3cc(-c4ccncc4)ccc3n2)cc1
0.67	–	–	–	COc1cc2nc(Nc3ccc([C@@H](C)NC(C)=O)cc3)ncc2cc1-c1ccncc1
–	–	< 1	–	CC(=O)N[C@H](C)c1ccc(Nc2ncc3cc(-c4ccncc4)c(Cl)cc3n2)cc1
–	–	< 1	–	CC(=O)N[C@H](C)c1ccc(Nc2ncc3cc(-c4ccncc4)cc(Cl)c3n2)cc1
–	–	1.9	–	CC(=O)N[C@H](C)c1ccc(Nc2ncc3cc(-c4ccncc4)c(C)cc3n2)cc1
–	–	< 1	–	CC(=O)N[C@H](C)c1ccc(Nc2ncc3cc(-c4ccncc4)cc(C)c3n2)cc1
–	–	3.8	–	C[C@@H](NC(=O)C1CCCCN1C)c1ccc(Nc2ncc3cc(-c4ccncc4)ccc3n2)cc1 (mixture of isomers)
